Assay results taken from ChEMBL document CHEMBL1137433, “Synthesis and antibacterial evaluation of ureides of Baylis-Hillman derivatives” (2006).
Converted amounts (≈) assume the structure as drawn.

Experiments:
Type in all cases: functional
[1] = test system: Pseudomonas aeruginosa; assay: Antibacterial activity against Pseudomonas aeruginosa
Summary of the method: (§1)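 Broth microdilution MIC in Mueller Hinton broth, 96-well plates. Strains from departmental collection, kept on nutrient agar slants at 37 °C, purity checked before testing. Starting inoculum 1–5 · 10³ cells/ml. Plates incubated 24 h at 37 °C in a moist chamber, then absorbance read at 492 nm. MIC taken as 90% growth inhibition relative to growth control.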

[2] = test system: Staphylococcus aureus; assay: Antibacterial activity against Staphylococcus aureus; summary of the method: as §1
[3] = test system: Enterococcus faecalis; assay: Antibacterial activity against Streptococcus faecalis; summary of the method: as §1
[4] = test system: Escherichia coli; assay: Antibacterial activity against Escherichia coli; summary of the method: as §1
[5] = test system: Klebsiella pneumoniae; assay: Antibacterial activity against Klebsiella pneumoniae; summary of the method: as §1

N=c1c(Cc2ccc(Cl)c(Cl)c2)c[nH]c(=O)n1-c1ccc(Cl)cc1Cl
MIC [1]: 25 µg/mL (≈ 60.2 µM) | MIC [2]: 3.12 µg/mL (≈ 7.52 µM) | MIC [3]: 3.12 µg/mL (≈ 7.52 µM) | MIC [4]: 3.12 µg/mL (≈ 7.52 µM) | MIC [5]: 3.12 µg/mL (≈ 7.52 µM)

N#C/C(=C/c1ccccc1Cl)CNC(=O)Nc1ccc(Cl)cc1
MIC [1]: > 50 µg/mL | MIC [2]: > 50 µg/mL | MIC [3]: > 50 µg/mL | MIC [4]: > 50 µg/mL | MIC [5]: > 50 µg/mL

COC(c1ccccc1)C1CN(Cc2ccccc2)C(=O)N(c2ccc(Cl)c(Cl)c2)C1=N (centres undefined)
MIC [1]: 50 µg/mL (≈ 107 µM) | MIC [2]: 1.56 µg/mL (≈ 3.33 µM) | MIC [3]: 3.12 µg/mL (≈ 6.66 µM) | MIC [4]: 1.56 µg/mL (≈ 3.33 µM) | MIC [5]: 3.12 µg/mL (≈ 6.66 µM)

N#C/C(=C/c1ccccc1)CNC(=S)Nc1ccccc1
MIC [1]: 50 µg/mL (≈ 170 µM) | MIC [2]: 50 µg/mL (≈ 170 µM) | MIC [3]: 50 µg/mL (≈ 170 µM) | MIC [4]: 50 µg/mL (≈ 170 µM) | MIC [5]: 50 µg/mL (≈ 170 µM)

Nc1c(Cc2ccc(Cl)c(Cl)c2)cnc(=S)n1-c1ccccc1
MIC [1]: > 50 µg/mL | MIC [2]: > 50 µg/mL | MIC [3]: 25 µg/mL (≈ 69 µM) | MIC [4]: > 50 µg/mL | MIC [5]: 50 µg/mL (≈ 138 µM)

GENTAMICIN SULFATE
MIC [1]: 25 µg/mL | MIC [2]: 6.25 µg/mL | MIC [3]: 0.78 µg/mL | MIC [4]: 0.02 µg/mL | MIC [5]: 0.78 µg/mL

Nc1c(Cc2ccccc2Cl)cnc(=S)n1-c1ccccc1
MIC [1]: > 50 µg/mL | MIC [2]: > 50 µg/mL | MIC [3]: 25 µg/mL (≈ 76.3 µM) | MIC [4]: > 50 µg/mL | MIC [5]: > 50 µg/mL

Cc1ccc(NC(=O)NC/C(C#N)=C\c2ccccc2Cl)cc1Cl
MIC [1]: > 50 µg/mL | MIC [2]: > 50 µg/mL | MIC [3]: > 50 µg/mL | MIC [4]: > 50 µg/mL | MIC [5]: > 50 µg/mL

N#CC(CNC(=O)Nc1ccc(Cl)cc1Cl)C(O)c1ccccc1 (centres undefined)
MIC [1]: > 50 µg/mL | MIC [2]: > 50 µg/mL | MIC [3]: > 50 µg/mL | MIC [4]: > 50 µg/mL | MIC [5]: > 50 µg/mL

N#C/C(=C/c1ccc(Cl)c(Cl)c1)CNC(=O)Nc1ccc(Cl)cc1Cl
MIC [1]: > 50 µg/mL | MIC [2]: > 50 µg/mL | MIC [3]: > 50 µg/mL | MIC [4]: 6.25 µg/mL (≈ 15.1 µM) | MIC [5]: > 50 µg/mL

N=c1c(Cc2ccccc2Cl)c[nH]c(=O)n1-c1ccc(Cl)cc1
MIC [1]: > 50 µg/mL | MIC [2]: > 50 µg/mL | MIC [3]: > 50 µg/mL | MIC [4]: > 50 µg/mL | MIC [5]: > 50 µg/mL

N#CC(CN(Cc1ccccc1)C(=O)Nc1ccc(Cl)cc1)C(O)c1ccccc1 (centres undefined)
MIC [1]: 50 µg/mL (≈ 119 µM) | MIC [2]: 25 µg/mL (≈ 59.5 µM) | MIC [3]: 50 µg/mL (≈ 119 µM) | MIC [4]: 12.5 µg/mL (≈ 29.8 µM) | MIC [5]: 50 µg/mL (≈ 119 µM)

Cc1ccc(-n2c(=O)[nH]cc(Cc3ccc(Cl)c(Cl)c3)c2=N)cc1Cl
MIC [1]: > 50 µg/mL | MIC [2]: > 50 µg/mL | MIC [3]: 50 µg/mL (≈ 127 µM) | MIC [4]: > 50 µg/mL | MIC [5]: 50 µg/mL (≈ 127 µM)

N=C1CCNC(=O)N1c1ccc(Cl)cc1Cl
MIC [1]: 50 µg/mL (≈ 194 µM) | MIC [2]: 50 µg/mL (≈ 194 µM) | MIC [3]: 50 µg/mL (≈ 194 µM) | MIC [4]: 25 µg/mL (≈ 96.9 µM) | MIC [5]: 50 µg/mL (≈ 194 µM)

N#C/C(=C/c1ccc(Cl)c(Cl)c1)CNC(=S)Nc1ccccc1
MIC [1]: 25 µg/mL (≈ 69 µM) | MIC [2]: 1.56 µg/mL (≈ 4.31 µM) | MIC [3]: 3.12 µg/mL (≈ 8.61 µM) | MIC [4]: 1.56 µg/mL (≈ 4.31 µM) | MIC [5]: 3.12 µg/mL (≈ 8.61 µM)

N#C/C(=C/c1ccc(Cl)c(Cl)c1)CNC(=O)Nc1ccc(Cl)c(Cl)c1
MIC [1]: 50 µg/mL (≈ 120 µM) | MIC [2]: 1.56 µg/mL (≈ 3.76 µM) | MIC [3]: 1.56 µg/mL (≈ 3.76 µM) | MIC [4]: 0.78 µg/mL (≈ 1.88 µM) | MIC [5]: 1.56 µg/mL (≈ 3.76 µM)

N=c1c(Cc2ccc(Cl)c(Cl)c2)c[nH]c(=O)n1-c1ccc(Cl)c(Cl)c1
MIC [1]: 50 µg/mL (≈ 120 µM) | MIC [2]: 25 µg/mL (≈ 60.2 µM) | MIC [3]: 25 µg/mL (≈ 60.2 µM) | MIC [4]: 25 µg/mL (≈ 60.2 µM) | MIC [5]: 50 µg/mL (≈ 120 µM)

CC1(C)S[C@@H]2[C@H](NC(=O)[C@H](N)c3ccccc3)C(=O)N2[C@H]1C(=O)O [AMPICILLIN]
MIC [1]: 50 µg/mL (≈ 143 µM) | MIC [2]: 0.09 µg/mL (≈ 0.258 µM) | MIC [3]: 0.02 µg/mL (≈ 0.0572 µM) | MIC [5]: 0.01 µg/mL (≈ 0.0286 µM)

N#C/C(=C/c1ccc(Cl)c(Cl)c1)CNC(=O)Nc1ccc(Cl)cc1
MIC [1]: > 50 µg/mL | MIC [2]: > 50 µg/mL | MIC [3]: > 50 µg/mL | MIC [4]: > 50 µg/mL | MIC [5]: > 50 µg/mL

Cc1ccc(NC(=O)NC/C(C#N)=C\c2ccc(Cl)c(Cl)c2)cc1Cl
MIC [1]: > 50 µg/mL | MIC [2]: > 50 µg/mL | MIC [3]: > 50 µg/mL | MIC [4]: > 50 µg/mL | MIC [5]: > 50 µg/mL
